A selection: hits, their analogues and other compounds. The true share with any hit is near 1.2%.
CSN inh: CSN deneddylation inhibition; Purified CSN, SCF-Nedd8-OG deneddylation, fluorescence polarization; inhibition, % at 12.5 µM; 360,000 compounds, 0.38% hits;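 active = pattern-corrected inhibition above about 35%, with an unprinted fluorescence ratio check between 0.5 and 1.5, limit read from the data, passing the limit was not always enough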
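Assay system: purified human Csn5 enzyme expressed in HEK293T cells; Input: 0.24 nM Csn5 enzyme, final concentration; Reagent: 10 nM SCFSkp2-Nedd8OG; Compound dosing: 12.5 µM single point; Times: reaction 90 min, room temperature; Technique: fluorescence polarization readout.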
TPT1 inhibitor: blocks Candida albicans tRNA 2'-phosphotransferase; recombinant caTPT1, FP RNA substrate dephosphorylation; inhibition, % at 5 µM; 300,000 compounds, 0.81% hits; AID 1962;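 active = inhibition above the mean of all tested compounds plus 3 SD, set per screening campaign, cut at about 24% in these data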
HNF4A DNA FP: change in binding of human HNF4 alpha to DNA; activity change, % at 10 µM; HNF4a-FITC DNA binding, fluorescence polarization, 1 h; 360,000 compounds, 0.3% hits; in the data active = activity change above about 30%, passing the limit was not always enough
Target sequence (P41235 whole entry, looked up): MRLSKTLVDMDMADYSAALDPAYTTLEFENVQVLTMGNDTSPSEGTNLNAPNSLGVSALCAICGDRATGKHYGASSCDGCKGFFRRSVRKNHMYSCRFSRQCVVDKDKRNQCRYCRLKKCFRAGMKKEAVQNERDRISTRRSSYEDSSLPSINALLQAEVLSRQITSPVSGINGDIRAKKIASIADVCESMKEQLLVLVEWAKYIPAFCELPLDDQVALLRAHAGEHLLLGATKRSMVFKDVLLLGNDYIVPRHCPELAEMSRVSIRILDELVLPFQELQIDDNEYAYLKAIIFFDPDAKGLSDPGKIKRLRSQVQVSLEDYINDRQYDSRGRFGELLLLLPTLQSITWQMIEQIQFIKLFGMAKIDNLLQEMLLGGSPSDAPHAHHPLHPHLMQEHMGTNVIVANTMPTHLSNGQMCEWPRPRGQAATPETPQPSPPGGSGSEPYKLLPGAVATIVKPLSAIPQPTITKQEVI
Rtt109 HAT inh: C. albicans Rtt109 histone acetyltransferase inhibition | 330,000 compounds, 0.16% hits | purified Rtt109/Vps75, ThioGlo CoA-SH fluorescence, 4 h | AID 540336 | inhibition, % at 34.9 µM;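 active = inhibition of at least 50% in every replicate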
TPT1 inh confirm: confirmation of Candida albicans TPT1 inhibitors | shares compounds with TPT1 inhibitor | recombinant caTPT1, fluorescence polarization, RNase T1 coupled | inhibition, % at 5 µM | 2,400 compounds, 74% hits;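 active = inhibition above the primary screen limit, the mean inhibition of all tested compounds plus 3 SD, cut at about 25% in these data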
RNase T1 inh: blocks Aspergillus oryzae RNase T1, a TPT1 counter-screen; shares compounds with TPT1 inhibitor; RNase T1 cleavage, fluorescence polarization, 1536-well; inhibition, % at 5 µM; 2,400 compounds, 83% hits; AID 2153;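 active = inhibition above the solvent-only control well mean plus 3 SD, limit set per screening run, cut at about 23% in these data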;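 note: inhibitors block cleavage so intact labeled substrate keeps polarization high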
Target sequence (P00651 whole entry, looked up): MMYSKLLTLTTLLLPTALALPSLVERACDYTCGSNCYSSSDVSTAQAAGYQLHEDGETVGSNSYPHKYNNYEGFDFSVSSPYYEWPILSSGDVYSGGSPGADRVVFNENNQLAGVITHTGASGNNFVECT
Of the large screens only hits and unclear results are named; the others gave an inactive call (follow-up assays come after a bar, where shown).

COC(=O)c1c(-c2ccccc2Cl)noc1/C=C/N(C)C	TPT1 inhibitor 131 (no result: Rtt109 HAT inh) | TPT1 inh confirm 28 | RNase T1 inh 35
COCCN(C(=O)CSc1nnc(-c2cccc(F)c2)n1N)c1c(N)n(CC(C)C)c(=O)[nH]c1=O	none
N#C/C(=C\c1ccc(N2CCOCC2)o1)C(=O)NCC1CCCO1 (centres undefined)	TPT1 inhibitor 161 | TPT1 inh confirm 168 | RNase T1 inh 164
COc1cccc(NC(=O)CN(C)S(=O)(=O)/C=C/c2ccccc2)c1	none (no result: TPT1 inhibitor)
COC(=O)c1c(N)sc2c1CCN(c1ncc(C(F)(F)F)cc1Cl)C2	none
COc1ccccc1/C=C/C=C1\Oc2c(ccc(O)c2CN(C)C)C1=O	TPT1 inhibitor 32 | TPT1 inh confirm 33 | RNase T1 inh 45
COC(=O)Cn1c(=O)c2c(n(Cc3ccccc3)c1=O)N/C(=C/c1ccc(Br)cc1)C2=O	TPT1 inhibitor 43 | TPT1 inh confirm 32 | RNase T1 inh 47
COC(=O)/C=C1\OCc2ccc(C)cc21	none (no result: TPT1 inhibitor, Rtt109 HAT inh)
COc1ccc(/C=C2\CCC/C(=C\C=N\N(C)C)C2=O)cc1	TPT1 inhibitor 37 | TPT1 inh confirm 45 | RNase T1 inh 55
Cc1ccc(C)c(N2CCN(S(=O)(=O)c3c(C)noc3/C=C/N(C)C)CC2)c1	TPT1 inhibitor 29 | TPT1 inh confirm inactive | RNase T1 inh inactive
CCOC(=O)/C=c1/s/c(=C\c2c(OC)ccc3ccccc23)c(=O)n1CC(=O)NCC1CCCO1 (centres undefined)	none (no result: TPT1 inhibitor)
COc1cc(NC2=Nc3cccc4cccc2c34)cc(OC)c1OC	TPT1 inhibitor 31 | TPT1 inh confirm 32 | RNase T1 inh 43
CCN(CC)Cc1c(C(=O)N/N=C(\C)c2ccncc2)nnn1-c1nonc1N	none
CCOc1ccc(CCNC(=O)COC(=O)c2ccc[nH]c2=O)cc1OCC	none (no result: TPT1 inhibitor)
CCc1nc2ccc(C(=O)NCCc3ccccn3)cn2c1N(C)Cc1ccc(N(C)C)cc1	none (no result: TPT1 inhibitor, Rtt109 HAT inh)
O=[N+]([O-])c1ccc(N(c2ccccc2)c2ccccc2)cc1	TPT1 inhibitor 30 | TPT1 inh confirm 32 | RNase T1 inh 46
O=C(COC(=O)c1cc(Br)ccc1O)NNC(=O)c1cccs1	none (no result: TPT1 inhibitor)
O=C(OCc1ccccc1)N1CCC2CC1c1c2cccc1N1CCOCC1 (centres undefined)	none (no result: TPT1 inhibitor, Rtt109 HAT inh)
CCc1nnc(NC(=O)c2sc3nc4cc(C)ccc4cc3c2N)s1	TPT1 inhibitor 27 | TPT1 inh confirm 28 | RNase T1 inh 41
COc1ccc2sc(C)[n+](C)c2c1	none
CCCCCCc1cc2cc(-c3nnc(-c4ccccc4OC)o3)c(=O)oc2cc1O	TPT1 inhibitor 97 | TPT1 inh confirm 97 | RNase T1 inh 114
O=C(CSc1ccccc1)Nc1nnc(C2CC2)s1	none
COc1ccc(C(c2nnnn2C(C)(C)C)N2CCN(c3nc4ccccc4s3)CC2)cc1OC (centres undefined)	none (no result: TPT1 inhibitor)
O=C(O)/C=C/C(=O)Nc1ccc(C2(c3ccc(NC(=O)/C=C/C(=O)O)cc3)c3ccccc3-c3ccccc32)cc1	none
CCC(C)N=Cc1c(Nc2ccccc2)nc2c(C)cccn2c1=O (centres undefined)	none
CNC(=O)c1sc(N2N=C3/C(=C/c4ccccc4)CCCC3C2c2ccccc2)nc1C (centres undefined)	TPT1 inhibitor 28 | TPT1 inh confirm 44 | RNase T1 inh 53
COc1ccc(CNC(=O)CN(C)S(=O)(=O)c2ccc3c(c2)OCCO3)cc1OC	none (no result: TPT1 inhibitor)
O=c1[nH][nH]c2c1[C@@H](c1ccc(F)cc1)O[C@H](CCOCc1ccccc1)C2	none (no result: TPT1 inhibitor, Rtt109 HAT inh)
O=C(Nc1ccccn1)c1sc2cccc(F)c2c1Cl	none
Cc1ccc(S(=O)(=O)N2c3ccccc3CC2C)cc1 (centres undefined)	none
Oc1ccc(C[C@@H]2CNC(=S)N2CCc2cc(C(F)(F)F)cc(C(F)(F)F)c2)cc1	none
O=C(N/N=C/c1sc(=O)n(-c2ccccc2)c1Cl)c1ccncc1	TPT1 inhibitor 32 | TPT1 inh confirm 69 | RNase T1 inh 81
O=C(O)Cc1sc(NCCc2ccccc2)nc1-c1ccc(F)cc1	TPT1 inhibitor 27 | TPT1 inh confirm inactive | RNase T1 inh inactive
CC(C)NC(=O)/C(C#N)=C/c1ccc(N(C)C)o1	TPT1 inhibitor 158 | TPT1 inh confirm 177 | RNase T1 inh 167
CC(OC(=O)/C(C#N)=C/c1ccc(N(C)C)cc1)C(=O)NCc1ccco1 (centres undefined)	none
CCOC(=O)/C=c1\s/c(=C\c2c(OCC)ccc3ccccc23)c(=O)n1CC(=O)NCC1CCCO1 (centres undefined)	TPT1 inhibitor 25 | TPT1 inh confirm inactive | RNase T1 inh 32
CCOc1ccc2nc(SCC(=O)NNC(=O)c3ccco3)c(C)cc2c1	none
COc1cccc(C2Oc3ccccc3C3CC(c4cccs4)=NN32)c1 (centres undefined)	TPT1 inhibitor 61 (no result: Rtt109 HAT inh) | TPT1 inh confirm 33 | RNase T1 inh 46
NC(=O)C1CCN(C(=O)c2ccc3c(c2)S(=O)(=O)c2ccccc2C3=O)CC1	none
COc1ccc(C2C(C#N)=C(N)SC(N)=C2C#N)cc1OC	TPT1 inhibitor 103 | TPT1 inh confirm 71 | RNase T1 inh 81
Cc1ccccc1-n1c(O)c(/C=C/C=Nc2ccccc2)c(=O)[nH]c1=O	TPT1 inhibitor 154 | TPT1 inh confirm 168 | RNase T1 inh 157
COc1ccccc1N1C(=O)C2C(C(=O)c3ccccc3)=NN(c3ccc(Br)cc3)C2C1=O (centres undefined)	TPT1 inhibitor 35 (no result: Rtt109 HAT inh) | TPT1 inh confirm 27 | RNase T1 inh 41
CCOC(=O)Cc1csc(NC(=O)c2sc3nc4ccc(C)cc4cc3c2N)n1	TPT1 inhibitor 26, HNF4A DNA FP 38 | TPT1 inh confirm 51 | RNase T1 inh 62
N#C/C(=C\c1ccc(-c2ccc(C(=O)O)cc2)o1)C(=O)NCC1CCCO1 (centres undefined)	none
COc1ccc2c(Cl)c(C(=O)N/N=C3\CCCC(=O)C3)sc2c1	TPT1 inhibitor 97 | TPT1 inh confirm 121 | RNase T1 inh 115
Cc1ccc(CN2CC(C(=O)Nc3ncccc3C)CC2=O)cc1 (centres undefined)	none
Cc1ccccc1CN1CCCC(C(=O)Nc2ccccc2Oc2cccnc2)C1 (centres undefined)	none
COc1ccc2c(Cl)c(C(=O)N/N=C/c3ccc4c(c3)OCO4)sc2c1	none
CCOC(=O)c1[nH]c(C)c(C(=O)OCc2ccccc2F)c1C	none
CS(=O)(=O)n1c2ccccc2c(=O)n1-c1ccccc1CCl	none (no result: TPT1 inhibitor, Rtt109 HAT inh)
N#CC1=C(N)SC(N)=C(C#N)C1c1cccc(O)c1	TPT1 inhibitor 100 | TPT1 inh confirm 108 | RNase T1 inh 112
COc1ccc(-c2ccc(-c3noc(-c4cccs4)n3)c(OC)n2)cc1	TPT1 inhibitor 26 | TPT1 inh confirm 28 | RNase T1 inh 39
Cc1ccc2nc(NC(=O)CSCC(=O)OCC(=O)c3ccccc3)sc2c1	TPT1 inhibitor 30 | TPT1 inh confirm inactive | RNase T1 inh inactive
O=C1CCCN1CCCNc1nc2c(S(=O)(=O)c3ccc(Br)cc3)nnn2c2ccccc12	none

Bioassay records: PubChem, several laboratories
